p97 ATPase inh – blocks human p97 ATPase activity | inhibition, % at 8 µM | P55072 | 0.42% of 220,000 active | recombinant p97 ATPase, Kinase-Glo ATP luminescence, 3 h; in the data active means inhibition above about 15%
Cl transport mod – KCC2 (human) Cl- transport modulation. Q9H2X9. KCC2 cells, thallium flux FluoZin-2 fluorescence. B-score of Tl+ flux slope (higher = more flux/activation; lower = inhibition) at 10 µM. 2.2% of 190,000 active. AID 1456;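 active means thallium flux slope and its plate-corrected score both differing from the plate sample mean at a set confidence after two filtering rounds, in either direction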;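 further: slope of fluorescence scaled to starting intensity during 10 to 20 s after thallium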
ROMK mod – modulates human ROMK potassium channel activity | P48048 | 2% of 130,000 active | AID 1918 | B-score at 10 µM | Tet-inducible ROMK, thallium flux fluorescence; actives lie on both sides;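 active means signal ratio slope over the read window, or its plate-corrected B-score, at least 3 SD from the plate mean, either direction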;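 further: B-score of the F/F0 ratio slope over 7 to 12 s after thallium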
Redox H2O2 prof – compounds producing H2O2 with reducing agent – biochemical, NIH compound library profiling, artefact control for MLSCN library redox annotation, primary screen; DTT-dependent redox cycling H2O2, phenol red/HRP absorbance; 100% = 100 µM peroxide control, 0% = buffer; activation, % at 10 µM; AID 878; 0.03% of 200,000 active;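 active means activation of at least 50% relative to the plate's high and low controls in the primary single-dose screen; inactive means activation below 50%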;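 further: compound incubated with DTT at 0.8 mM final as the reducing agent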
PKD1 kinase inh – blocks activity of human protein kinase D1 | Q15139 | PKD1 kinase fluorescence polarization assay | inhibition, % (test concentration not listed) | 0.056% of 200,000 active; in the data active means inhibition above about 50%
MDM2 E3 inh – blocks human Mdm2 ubiquitin ligase activity | cell-based MDM2 ubiquitination luciferase reporter, 2 h; 0 = plate control, 100 = twice control, blank-subtracted | 0.11% of 210,000 active | signal enhancement, % at 5 µM;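 active means signal enhancement of 30% or more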;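 further: luminescence tracks abundance of the self-degrading MDM2-luciferase fusion protein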
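test system = mammalian cells stably expressing self-ubiquitinating, self-degrading MDM2 E3–luciferase fusion | quantity = 2000 cells/well | incubation = cell settling 4 h, compound treatment 2 h, both 37 °C | signal = luminescence with SteadyLite reagent, 15 min at room temperature | evaluation = % enhancement relative to plate controls after blank subtraction | benchmarks = plate controls and plate blanks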
Hits are given with their value; . = inactive; / = not tested or not shown. Hits are enriched below; roughly 3.4% of the tested compounds scored in any of these assays.

SMILES	p97 ATPase inh	Cl transport mod	ROMK mod	Redox H2O2 prof	PKD1 kinase inh	MDM2 E3 inh
CC(=O)CSc1ncnc2sc3c(c12)CCCC3	.	.	.	.	.	.
O=c1cc(CN2CCCCCC2)nc2sccn12	.	.	.	.	.	.
Oc1c(CN2CCN(c3ccccn3)CC2)cc(Cl)c2cccnc12	.	7	/	.	.	.
C=C(C)CNC(=S)Nc1nc2c(cc1C(=O)OCC)CCCC2	.	43	.	.	.	.
CNC(=S)N/N=C1\C(=O)c2cccc3cccc1c23	.	42.7	/	.	.	.
Cc1cc(C)c2nc(SCC(=O)NCCC3=CCCCC3)cc(C)c2c1	.	12	.	.	.	.
O=C(NC(=S)NCC1COc2ccccc2O1)c1ccccc1 (centres undefined)	.	4.33	/	.	.	.
CC(NC(=O)Nc1nnc(C(F)(F)F)s1)(C(F)(F)F)C(F)(F)F	.	/	-3.5	.	.	.
O=C(NC(=S)Nc1ccc(N2CCOCC2)cc1)c1ccco1	.	11	.	.	.	.
NCC/C=C1/c2ccccc2CSc2ccccc21	.	.	-5.2	.	.	.
CCC(=O)N(Cc1cccs1)C1CCOC(C)(C)C1 (centres undefined)	.	/	.	.	.	.
CC(=O)N/N=C/c1cc(C(C)C)cc(/C=N/NC(C)=O)c1O	.	5.7	-3.3	.	.	.
CC(=O)CSc1ncnc2sc3c(c12)CCC(C)C3 (centres undefined)	.	121	.	.	.	.
CCOC(=O)c1ccccc1NC(=O)N[C@@H](C)C(=O)OC	.	-3.4	2.3	.	.	.
COc1cc(C(=O)NC(=S)Nc2csc(-c3ccc(F)cc3)n2)cc(OC)c1OC	.	.	/	/	/	.
CCC(=O)N1CCN(c2ccccc2NC(=O)c2cccc(C)c2)CC1	.	.	/	.	.	.
O=C(NN=C1CCCCCC1)c1ccc(Br)o1	.	.	.	.	.	.
Cc1ccc(NC(=S)N/N=C/c2c(Cl)cccc2Cl)c(C)c1	.	53	.	.	.	.
CCSc1nc2ccccc2n1C(=O)/C=C\c1ccc(OC)c(OC)c1	.	/	/	.	.	43
CCNC(=O)c1cc2c(=O)n3cccc(C)c3nc2n(CCc2ccccc2)c1=N	.	.	.	.	.	.
CCOC(=O)c1ccccc1NC(=O)c1c(F)c(F)c(F)c(F)c1F	.	.	.	.	.	.
CC1CCc2c(sc3ncn(Cc4ccc(C(=O)O)cc4)c(=O)c23)C1 (centres undefined)	15	/	.	.	.	.
O=C(CN1C(=O)C2CCCCC2C1=O)OCc1nnc(-c2ccccc2)o1 (centres undefined)	.	.	.	.	.	.
CCCNC(=O)c1ccccc1NC(=O)c1ccccc1N(C)S(C)(=O)=O	.	.	.	.	.	.
COc1ccc(Nc2ncnc3sc(-c4ccccc4)cc23)cc1OC	.	.	.	.	.	.
SMILES	p97 ATPase inh	Cl transport mod	ROMK mod	Redox H2O2 prof	PKD1 kinase inh	MDM2 E3 inh
Cc1c(Cl)cccc1NC(=S)NCCN1CCOCC1	.	.	.	.	.	.
COC(=O)C1=C(C)NC(C)=C(C(=O)OC)C1c1ccccc1[N+](=O)[O-]	.	17	-2.5	.	.	/
COC(=O)C1CCN(c2cc(=O)n(-c3ccccc3Cl)c(=O)[nH]2)CC1	.	.	.	.	.	.
Cc1ccc(C(=O)NCC(=O)OCC(=O)NCC(F)(F)F)cc1	.	.	.	.	.	.
CCN1C/C(=C\c2cccc([N+](=O)[O-])c2)C(=O)/C(=C/c2cccc([N+](=O)[O-])c2)C1	.	.	.	.	.	39
Cc1c(-c2n[nH]c(=S)n2-c2ccc(C(F)(F)F)cc2)nnn1-c1ccccc1	.	.	.	.	.	.
CC(=O)c1sc(-c2ccccc2)cc1NS(=O)(=O)c1ccccc1	.	.	/	/	/	.
COc1ccc(C2=CC(=O)N(Nc3ccccc3)C2=O)cc1	.	.	.	.	.	.
CC(=O)c1c(C)[nH]c(C(=O)Nc2nc(-c3ccc(Cl)cc3)cs2)c1C	.	.	.	.	.	.
N#CC1=C(N)C(C#N)(C#N)C(c2cccnc2)C2CC(c3ccccc3)CC=C12 (centres undefined)	.	-2.6	/	.	.	.
CC(C)=C1SC(N2CCN(c3cccc(C(F)(F)F)c3)CC2)=NC1=O	.	.	/	.	.	30.3
CCOc1ccc(N2C(=O)C3C(C2=O)C3(c2ccccc2)c2ccccc2)cc1 (centres undefined)	.	/	.	.	.	.
CC1(C)CC(=O)C2=C(C1)OC1=C(C(=O)CC(C)(C)C1)C2c1ccc(O)cc1O	.	/	-8	.	.	.
CC1(C)CC(=O)C2=C(C1)OC1=C(C(=O)CC(C)(C)C1)C2c1ccc(O)c([N+](=O)[O-])c1	.	.	.	.	.	.
COc1ccc(S(=O)(=O)N2CCCCCC2)cc1C(=O)OCc1c(C)noc1C	.	.	-6.69	.	.	.
CCCCNC(=O)CCCn1c(=S)[nH]c2cc3c(cc2c1=O)OCO3	17	.	/	.	.	.
S=C(Nc1cccc(Cl)c1)Nc1cccc2cnccc12	27	.	/	.	.	.
O=C(NNC(=S)Nc1ccccc1)c1ccncc1	.	.	.	.	.	.
CCNC(=S)N/N=C/c1c(Cl)cccc1Cl	.	9.3	.	.	.	.
Cc1ccc(C)c(N2CCN(C(=O)CCNC(=O)Cn3ccc4ccccc4c3=O)CC2)c1	.	/	.	.	.	.
C/C(=N\O)C(=O)NCCCn1ccnc1	.	.	2.14	.	.	.
CN(C)S(=O)(=O)c1ccc(NC(=S)NC(=O)c2ccc(Br)o2)cc1	.	13	2.4	.	.	.
COc1ccc(C(CNC(=O)c2cccc(N(C)C)c2)N2CCCC2)cc1 (centres undefined)	.	.	/	.	.	.
O=C(Nc1nc(-c2ccc(Cl)s2)cs1)c1cccs1	.	.	/	.	.	.
CCCCn1c(O)c(N=Nc2ccccn2)c2ccccc21	.	11	.	.	.	.
SMILES	p97 ATPase inh	Cl transport mod	ROMK mod	Redox H2O2 prof	PKD1 kinase inh	MDM2 E3 inh
CSc1ccccc1NC(=O)CSCc1ccc(C)cc1	.	-3.9	/	.	.	.
Cc1ccccc1NC(=S)NNC(=O)c1csc2c1CCC(C)C2 (centres undefined)	.	94	.	.	.	.
C#CCOCCOCCOCCNc1nc(N2CCOCC2)nc(N2CCN(C(=O)[C@H]([C@@H](C)CC)n3cc([C@@H](N)CO)nn3)CC2)n1	.	.	/	.	.	/
C#CCN(Cc1ccco1)C(=O)c1cc(COc2ccc(F)cc2Cl)on1	.	.	/	.	.	.
CCCc1cc(-c2n[nH]c(=S)n2CC(C)C)cs1	.	16	.	.	.	.
N#Cc1ccc(C(c2nnnn2Cc2ccccc2)N2CCCC2)cc1 (centres undefined)	.	.	/	.	.	/

Source: PubChem BioAssay (several laboratories)
